A value given as a limit tells only on which side of the number the result lay.

The subject of data set [1] is Cavia porcellus. Put plainly: Bronchodilatory activity against histamine-induced bronchospasm in guinea pig assessed as time taken for 50% recovery of bronchospasm at 10 times EC90 administered via nebulizer. It is filed as functional. In a few lines:
(§1)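 In vivo guinea pig model with histamine-induced bronchospasm, measured in a plethysmograph chamber. Compound was given as a nebulised solution in dimethyl acetamide-saline vehicle. Potency is expressed as the EC90 nebuliser concentration.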

The next data set deals with Rattus norvegicus. Put plainly: Liver blood flow in Han Wistar rat at 0.25 mg/kg, iv. The following applies: in vivo. It is filed as ADME, organism-based. On the set-up: dose 0.25 mg/kg, route intravenous.
The species named for data set [2] is Cavia porcellus. In words: Bronchodilatory activity against electrically-stimulated contraction in guinea pig trachea assessed as onset time for bronchorelaxation activity. It is filed as functional. In a few lines:
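Isolated guinea pig trachea strips were superfused and contracted electrically. Agonist was perfused until maximal relaxation was reached. Onset was taken as the time for an EC50 concentration to reach 50% of maximal relaxant effect. Minimum n = 2.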

The species named for data set [3] is Cavia porcellus. Put plainly: Bronchodilatory activity against histamine-induced bronchospasm in the guinea pig. It is filed as functional. In a few lines: as §1
The test system of data set [4] is Cavia porcellus. Put plainly: Bronchodilatory activity against histamine-induced bronchospasm in guinea pig assessed as time taken for 50% recovery of bronchospasm at EC90 administered via nebulizer. It is filed as functional. In a few lines: as §1
Data set [5] in a line: Half life in Han Wistar rat at 0.25 mg/kg, iv. It is filed as ADME, organism-based. Also on record: dose 0.25 mg/kg, route intravenous. Conditions: in vivo. Put shortly: (§2)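 Pharmacokinetics were run in male Han Wistar rat and Beagle dog, dosed intravenously and orally. Plasma clearance, steady-state volume of distribution, half-life and oral bioavailability were derived from the plasma profiles. Rat plasma samples were deconjugated before analysis.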

In data set [6] the target is Beta-2 adrenergic receptor (Cavia porcellus, UniProt Q8K4Z4). Put plainly: Agonist activity at beta2 adrenergic receptor in guinea pig tracheal strip assessed as inhibition of electrically-induced bronchocontractile response. It is filed as functional, tissue-based, Trachea.
Chain of Beta-2 adrenergic receptor (Cavia porcellus, UniProt Q8K4Z4) (Q8K4Z4 whole entry): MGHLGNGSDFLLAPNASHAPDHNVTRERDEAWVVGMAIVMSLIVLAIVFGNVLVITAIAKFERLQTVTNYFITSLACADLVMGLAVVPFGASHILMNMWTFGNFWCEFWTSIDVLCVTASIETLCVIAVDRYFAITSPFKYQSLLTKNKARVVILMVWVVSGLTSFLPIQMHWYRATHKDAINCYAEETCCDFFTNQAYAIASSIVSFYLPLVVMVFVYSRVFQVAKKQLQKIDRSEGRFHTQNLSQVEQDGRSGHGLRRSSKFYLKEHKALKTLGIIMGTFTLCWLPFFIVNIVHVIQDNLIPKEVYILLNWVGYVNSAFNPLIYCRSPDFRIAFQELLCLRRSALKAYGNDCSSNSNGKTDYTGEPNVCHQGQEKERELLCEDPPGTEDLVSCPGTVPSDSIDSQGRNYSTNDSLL
Data set [7] deals with Beta-1 adrenergic receptor (Homo sapiens, UniProt P08588). Put plainly: Agonist activity at human beta1 receptor expressed in CHO cells assessed as cAMP accumulation. It is filed as functional, cell-based. In general terms: Changes in cAMP serve as a functional read-out for many G protein-coupled receptors.
Chain of Beta-1 adrenergic receptor (P08588 whole entry): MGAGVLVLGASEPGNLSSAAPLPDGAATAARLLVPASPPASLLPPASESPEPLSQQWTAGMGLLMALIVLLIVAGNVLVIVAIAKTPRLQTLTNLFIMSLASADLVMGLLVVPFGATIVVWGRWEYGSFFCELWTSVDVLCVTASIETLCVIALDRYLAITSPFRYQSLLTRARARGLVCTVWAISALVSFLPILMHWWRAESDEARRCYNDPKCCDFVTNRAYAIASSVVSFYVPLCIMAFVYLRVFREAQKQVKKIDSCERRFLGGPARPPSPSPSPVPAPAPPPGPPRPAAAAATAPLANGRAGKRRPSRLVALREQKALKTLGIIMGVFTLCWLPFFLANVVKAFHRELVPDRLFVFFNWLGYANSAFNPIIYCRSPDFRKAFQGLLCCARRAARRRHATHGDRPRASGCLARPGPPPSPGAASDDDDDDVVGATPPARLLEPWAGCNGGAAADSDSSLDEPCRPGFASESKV
In a further data set the test system is Canis familiaris. In words: Liver blood flow in Beagle dog at 0.05 mg/kg, iv. The following applies: in vivo.
A short description of data set [8]: Half life in Beagle dog at 0.05 mg/kg, iv. Conditions: in vivo.
Data set [9] is described as follows: Oral bioavailability in Han Wistar rat at 2 mg/kg. It is filed as ADME, organism-based. Conditions: in vivo. Put shortly:
as §2

Data set [10] can be described thus: Lipophilicity, log D of the compound at pH 6.4. It is filed as physicochemical. Conditions: buffer.
Data set [11] can be described thus: Volume of distribution at steady state in Beagle dog at 0.05 mg/kg, iv. Conditions: in vivo, read-out: Vdss.
Data set [12] is described as follows: Volume of distribution at steady state in Han Wistar rat at 0.25 mg/kg, iv. Conditions: in vivo, read-out: Vdss. Also on record: dose 0.25 mg/kg, route intravenous. It is filed as ADME, organism-based. In a few lines: as §2
Data set [13] in a line: Plasma clearance in Beagle dog at 0.05 mg/kg, iv.
Data set [14] addresses Beta-2 adrenergic receptor (Homo sapiens, UniProt P07550). In words: Agonist activity at human beta2 receptor expressed in CHO cells assessed as cAMP accumulation. It is filed as functional, cell-based.
A short description of data set [15]: AUC in Han Wistar rat at 2 mg/kg, po. It is filed as ADME, organism-based. Also on record: dose 2 mg/kg, route oral. The following applies: plasma. In a few lines: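 Oral absorption in rat was measured as AUC using a deconjugated HPV model.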
A short description of data set [16]: Oral bioavailability in Beagle dog at 0.25 mg/kg. The following applies: in vivo.
A further data set deals with Liver microsomes. Put plainly: Metabolic stability in human liver microsomes assessed as compound turn over ratio relative to verapamil. It is filed as ADME, Microsome. (Liver microsomes are vesicles of endoplasmic reticulum, rich in cytochrome P450 enzymes.)
For data set [17], the target named is Beta-3 adrenergic receptor (Homo sapiens, UniProt P13945). In words: Agonist activity at human beta3 receptor expressed in CHO cells assessed as cAMP accumulation. It is filed as functional, cell-based.
Chain of Beta-3 adrenergic receptor (P13945 whole entry): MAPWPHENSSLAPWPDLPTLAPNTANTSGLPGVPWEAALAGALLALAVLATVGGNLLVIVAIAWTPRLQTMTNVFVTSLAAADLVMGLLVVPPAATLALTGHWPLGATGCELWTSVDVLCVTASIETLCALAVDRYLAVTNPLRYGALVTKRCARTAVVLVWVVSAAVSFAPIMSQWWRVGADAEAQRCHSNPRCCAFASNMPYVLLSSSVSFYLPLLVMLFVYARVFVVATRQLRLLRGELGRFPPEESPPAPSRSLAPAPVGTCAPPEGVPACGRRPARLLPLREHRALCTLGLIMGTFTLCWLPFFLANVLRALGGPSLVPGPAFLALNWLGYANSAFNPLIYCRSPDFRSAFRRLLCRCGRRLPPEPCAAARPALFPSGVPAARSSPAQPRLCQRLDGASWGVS
Data set [18] is described as follows: Plasma clearance in Han Wistar rat at 0.25 mg/kg, iv. It is filed as ADME, organism-based. On the set-up: dose 0.25 mg/kg, route intravenous. Put shortly:
as §2

The nature of data set [19]: Oral bioavailability in dog. It is filed as ADME, organism-based, Canis lupus familiaris. The following applies: in vivo. Put shortly:
as §2

Chain of Beta-2 adrenergic receptor (Homo sapiens, UniProt P07550) (P07550 whole entry): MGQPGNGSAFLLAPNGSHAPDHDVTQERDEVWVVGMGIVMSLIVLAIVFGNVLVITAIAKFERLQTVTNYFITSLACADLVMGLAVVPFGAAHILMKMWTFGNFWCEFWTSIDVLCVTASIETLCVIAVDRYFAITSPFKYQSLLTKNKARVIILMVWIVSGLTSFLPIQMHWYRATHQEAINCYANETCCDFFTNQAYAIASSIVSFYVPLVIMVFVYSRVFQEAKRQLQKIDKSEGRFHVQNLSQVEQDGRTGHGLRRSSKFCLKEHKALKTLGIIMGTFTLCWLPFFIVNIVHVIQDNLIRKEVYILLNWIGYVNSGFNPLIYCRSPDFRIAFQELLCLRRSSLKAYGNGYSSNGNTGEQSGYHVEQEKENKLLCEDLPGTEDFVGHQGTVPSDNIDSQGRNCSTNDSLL

As a reminder, the EC90 is the concentration at which the effect reaches the 90% level. Read a high EC90 as weaker potency. For orientation: half-life means the time in which the quantity being followed falls by half. In general, EC50 refers to the concentration needed to bring the measured effect to its halfway point. Usually bioavailability stands for dose-corrected exposure relative to a reference, in per cent. A lower bioavailability goes with poor availability. In general, logD refers to the decadic logarithm of the distribution of all forms, ionised or not, between an organic phase and buffer at a given pH. A high value points to higher lipophilicity. Usually clearance stands for a measure of how efficiently the substance is removed, as volume per time. By AUC is commonly meant concentration integrated over time. Read a low AUC as less exposure. In the case of `CC(=O)O.Cc1cc(CCCCOCCCCCCNC[C@H](O)c2ccc(O)c(CO)c2)cc(NC(N)=O)c1`, the Time in the data set on Cavia porcellus [1] was 18 h; in the data set listed under Cavia porcellus [2] it was 10 min; in the data set with Cavia porcellus [4], 7 h. For the same compound, the QH in the data set on Rattus norvegicus is given as 100%; in the data set with Canis familiaris, less than 67%. In addition, the EC90 in the data set listed under Cavia porcellus [3] came out at 10000 nM. For the same compound, the values for the half-life in data set [5] and in [8] were 54 min and 60 min, respectively. Also, the EC50 in [6] is 1.58 nM; in data set [7], 39.8 nM; in data set [14], 0.158 nM; in data set [17] it was 39.8 nM. In addition, the bioavailability in [9] is less than 5%; in data set [16] it was 6%. The compound further registered a pH-dependent lipophilicity (logD) in data set [10] of 0.2. The Vd in [11] amounted to 0.55 L/kg; in [12], 2 L/kg. The clearance was 6 mL/min/kg in data set [13] and 83 mL/min/kg in data set [18]. In addition, in data set [15], the area under the curve (AUC) was 80.2 ng·h/mL. For the same compound, the “fold change (FC)” value in the data set on Liver microsomes was 1.17.

Take `NC(=O)CNC(=O)Nc1cccc(CCCCOCCCCCCNC[C@H](O)c2ccc(O)c(CO)c2)c1.O=CO`: the Time in the data set listed under Cavia porcellus [2] is 9 min. For the same compound, the EC50 in [6] is 0.251 nM; in data set [7] it was 31.6 nM; in data set [14], 0.251 nM; in data set [17], 100 nM. The same compound came in with a logD in data set [10] of -0.78.

With `CC(=O)O.CCNC(=O)Nc1cccc(CCCCOCCCCCCNC[C@H](O)c2ccc(O)c(CO)c2)c1`, the Time in the data set filed under Cavia porcellus [2] was 15 min. The EC50 in [6] is 1.26 nM; in data set [7], 31.6 nM; in data set [14], 1 nM; in data set [17] it was 158 nM. The compound further returned a logD in [10] of 0.5. Further, the “fold change (FC)” value in the data set with Liver microsomes worked out at 0.81.

Take `CC(=O)O.CCNC(=O)Nc1ccc(CCCCOCCCCCCNC[C@H](O)c2ccc(O)c(CO)c2)cc1`: the figures for the 50% effective concentration (EC50) in data set [7], in data set [14] and in [17] were 31.6 nM, 0.501 nM and 12.6 nM, respectively. Also, in the data set on Liver microsomes, the “fold change (FC)” value came to 1.37.

As to `CC(=O)O.CCNC(=O)NCc1cccc(CCCCOCCCCCCNC[C@H](O)c2ccc(O)c(CO)c2)c1`, the EC50 is 31.6 nM in [7], 0.631 nM in data set [14] and 31.6 nM in data set [17]. In addition, the “fold change (FC)” value in the data set on Liver microsomes amounted to 0.72.

Consider `OCc1cc(C(O)CNCCCCCCOCCCCc2ccccc2)ccc1O` (configuration not stated) [SALMETEROL], for which the Time in the data set on Cavia porcellus [4] was 8 h. In addition, the bioavailability in [19] was found to be 66%. The same compound gave a logD in data set [10] of 1.06.

Consider `CC(=O)O.NC(=O)Nc1cc(CCCCOCCCCCCNC[C@H](O)c2ccc(O)c(CO)c2)cc(C(F)(F)F)c1`, for which the EC50 is 50.1 nM in data set [7], 1 nM in data set [14] and 25.1 nM in data set [17]. Moreover, in the data set with Liver microsomes, the “fold change (FC)” value is given as 1.34.

As to `O=C(CNC(=O)Nc1cccc(CCCCOCCCCCCNC[C@H](O)c2ccc(O)c(CO)c2)c1)NC1CCCC1`, the EC50 in data set [7] was 10 nM; in [14], 0.316 nM; in [17], 12.6 nM.

In the case of `CC(=O)O.O=C(Nc1cccc(CCCCOCCCCCCNC[C@H](O)c2ccc(O)c(CO)c2)c1)NC1CCCCC1`, the EC50 in data set [7] is 7.94 nM; in data set [14], 1 nM; in [17] it was 2.51 nM. Besides, the “fold change (FC)” value in the data set with Liver microsomes turned out to be 2.18.

Consider `CC(=O)O.NC(=O)NCc1cccc(CCCCOCCCCCCNC[C@H](O)c2ccc(O)c(CO)c2)c1`, for which the EC50 in data set [7] was 7.94 nM; in data set [14], 0.501 nM; in data set [17] it was 15.8 nM. In the data set on Liver microsomes, the “fold change (FC)” value turned out to be 1.64.

On to `CC(=O)O.NC(=O)Nc1cccc(CCCCOCCCCCCNC[C@H](O)c2ccc(O)c(CO)c2)c1`, for which, in the data set listed under Cavia porcellus [2], the Time was determined as 13.5 min. Also, the EC50 is 2.51 nM in data set [6], 63.1 nM in data set [7], 0.794 nM in [14] and 7.94 nM in data set [17]. Moreover, the logD in data set [10] was -0.28. The “fold change (FC)” value with Liver microsomes is listed as 0.97.

The values are drawn from ChEMBL document CHEMBL1833832, “The discovery of long-acting saligenin β₂ adrenergic receptor agonists incorporating a urea group” (Bioorg Med Chem, 2011).
